Measured values from ChEMBL document CHEMBL1777764, “Synthesis and evaluation of 1-(1H-indol-3-yl)ethanamine derivatives as new antibacterial agents” (Bioorg Med Chem, 2011).

What was measured:
Staphylococcus aureus [1] = experiment: Antibacterial activity against Staphylococcus aureus ATCC 29213 after 18 hrs by broth microdilution method; format: functional; conditions: ATCC 29213, 18 h
How it was run: (§1)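 MIC by broth microdilution per ISO 20776-1:2006 and CLSI M07-A8. Inoculum 10^6 cfu/ml in Mueller-Hinton broth with compound serially diluted, final concentrations 2 to 128 ug/ml, duplicate rows, no-drug growth control. Incubation 18 h at 37 °C. MIC taken as lowest concentration giving complete inhibition of visible growth. Each compound tested at least twice.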

Streptococcus pyogenes = experiment: Antibacterial activity against Streptococcus pyogenes CIP 104226 after 18 hrs by broth microdilution method; format: functional; conditions: CIP 104226, 18 h
How it was run: (§2)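 Broth microdilution following ISO 20776-1:2006 and CLSI M07-A8, in Mueller-Hinton broth. Inoculum was 10^6 cfu/ml, with compound serial dilutions spanning 2 to 128 ug/ml and a compound-free growth control well. Plates were incubated 18 h at 37 °C. MIC was the lowest concentration giving complete inhibition of visible growth. Each compound was tested at least twice.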

Enterobacter cloacae = experiment: microbe, parasite or virus in culture; conditions: ATCC 13047, 18 h
KB [2] = experiment: Cytotoxicity against human KB cells at 10 uM; format: cell-based
Staphylococcus aureus [3] = experiment: Antibacterial activity against Staphylococcus aureus ATCC 9144 after 18 hrs by broth microdilution method; format: functional; conditions: ATCC 9144, 18 h; how it was run: as §1
Pseudomonas aeruginosa = experiment: microbe, parasite or virus in culture; conditions: CIP 5933, 18 h
KB [4] = experiment: Cytotoxicity against human KB cells at 1 uM; format: cell-based
Serratia marcescens = experiment: microbe, parasite or virus in culture; conditions: CIP 103551, 18 h
Streptococcus agalactiae = experiment: Antibacterial activity against Streptococcus agalactiae ATCC 12400 after 18 hrs by broth microdilution method; format: functional; conditions: ATCC 12400, 18 h; how it was run: as §2
HCT-116 [5] = experiment: Cytotoxicity against human HCT116 cells at 1 uM; format: cell-based; conditions: hct-116, 1 µM
Haemophilus influenzae = experiment: Antibacterial activity against Haemophilus influenzae ATCC 49766 after 18 hrs by broth microdilution method; format: functional; conditions: ATCC 49766, 18 h
How it was run: as §2, with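 “broth […].” for “broth.”, “read after” for “incubated”, “with no” for “giving complete inhibition of”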

MRC5 [6] = experiment: Cytotoxicity against human MRC5 cells at 10 uM; format: cell-based; conditions: mrc5, 10 µM
[7] = test system: Staphylococcus epidermidis; experiment: Antibacterial activity against Staphylococcus epidermidis CIP 81.55 after 18 hrs by broth microdilution method; format: functional; conditions: CIP 81.55, 18 h; how it was run: as §1
Staphylococcus aureus [8] = experiment: Antibacterial activity against Staphylococcus aureus ATCC 6538 after 18 hrs by broth microdilution method; format: functional; conditions: ATCC 6538, 18 h; how it was run: as §1
HCT-116 [9] = experiment: Cytotoxicity against human HCT116 cells at 10 uM; format: cell-based; conditions: hct-116, 10 µM
Staphylococcus aureus [10] = experiment: Antibacterial activity against vancomycin intermediate Staphylococcus aureus […] after 18 hrs by broth microdilution method; format: functional; how it was run: as §2
Staphylococcus aureus [11] = experiment: Antibacterial activity against methicillin-resistant Staphylococcus aureus CIP 65.25 after 18 hrs by broth microdilution method; format: functional; conditions: CIP 65.25, 18 h; how it was run: as §2
[12] = test system: Staphylococcus epidermidis; experiment: Antibacterial activity against Staphylococcus epidermidis ATCC 12228 after 18 hrs by broth microdilution method; format: functional; conditions: ATCC 12228, 18 h; how it was run: as §1
Enterococcus faecium = experiment: Antibacterial activity against Enterococcus faecium CIP 54.32 after 18 hrs by broth microdilution method; format: functional; conditions: CIP 54.32, 18 h; how it was run: as §2
Streptococcus pneumoniae [13] = experiment: Antibacterial activity against Streptococcus pneumoniae ATCC 6303 after 18 hrs by broth microdilution method; format: functional; conditions: ATCC 6303, 18 h
How it was run: (§3)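 MIC by broth microdilution per ISO 20776-1:2006 and CLSI M07-A8. Inoculum 10^6 cfu/ml in Mueller-Hinton broth […]. Compound serially diluted, final 2 to 128 ug/ml, duplicate rows, no-drug growth control. Read after 18 h at 37 °C as lowest concentration fully inhibiting visible growth. At least two experiments.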

Acinetobacter baumannii = experiment: microbe, parasite or virus in culture; conditions: ATCC 19606 = CIP 70.34 = JCM 6841, 18 h
Enterococcus faecalis = experiment: Antibacterial activity against Enterococcus faecalis ATCC 29212 after 18 hrs by broth microdilution method; format: functional; conditions: ATCC 29212, 18 h; how it was run: as §2
Streptococcus pneumoniae [14] = experiment: Antibacterial activity against Streptococcus pneumoniae ATCC 49619 after 18 hrs by broth microdilution method; format: functional; conditions: ATCC 49619, 18 h; how it was run: as §3
Staphylococcus aureus [15] = experiment: Antibacterial activity against methicillin-resistant Staphylococcus aureus ATCC 33592 after 18 hrs by broth microdilution method; format: functional; conditions: ATCC 33592, 18 h; how it was run: as §2
Klebsiella pneumoniae = experiment: microbe, parasite or virus in culture; conditions: ATCC 35657, 18 h
MRC5 [16] = experiment: Cytotoxicity against human MRC5 cells at 1 uM; format: cell-based; conditions: mrc5, 1 µM
Streptococcus mitis = experiment: Antibacterial activity against Streptococcus mitis CIP 103335 after 18 hrs by broth microdilution method; format: functional; conditions: CIP 103335, 18 h
How it was run: as §2, with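 “broth […].” for “broth.”, “read after” for “incubated”, “with no” for “giving complete inhibition of”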

Staphylococcus aureus [17] = experiment: Antibacterial activity against Staphylococcus aureus CIP 103428 after 18 hrs by broth microdilution method; format: functional; conditions: CIP 103428, 18 h; how it was run: as §1
Escherichia coli = experiment: Antibacterial activity against Escherichia coli ATCC 25922 after 18 hrs by broth microdilution method; format: functional; conditions: ATCC 25922, 18 h; how it was run: as §2
Staphylococcus aureus [18] = experiment: Antibacterial activity against Staphylococcus aureus ATCC 25923 after 18 hrs by broth microdilution method; format: functional; conditions: ATCC 25923, 18 h; how it was run: as §1
Staphylococcus aureus [19] = experiment: Antibacterial activity against Staphylococcus aureus CIP 65.6 after 18 hrs by broth microdilution method; format: functional; conditions: CIP 65.6, 18 h; how it was run: as §1
[20] = test system: Staphylococcus epidermidis; experiment: Antibacterial activity against Staphylococcus epidermidis CIP 103627 after 18 hrs by broth microdilution method; format: functional; conditions: CIP 103627, 18 h; how it was run: as §1

SMILES | MIC (Staphylococcus aureus [1]) [µg/mL] | MIC (Streptococcus pyogenes) [µg/mL] | MIC (Enterobacter cloacae) [µg/mL] | Activity (KB [2]) | MIC (Staphylococcus aureus [3]) [µg/mL] | MIC (Pseudomonas aeruginosa) [µg/mL] | Activity (KB [4]) | MIC (Serratia marcescens) [µg/mL] | MIC (Streptococcus agalactiae) [µg/mL] | Activity (HCT-116 [5]) | MIC (Haemophilus influenzae) [µg/mL] | Activity (MRC5 [6]) | MIC [7] [µg/mL] | MIC (Staphylococcus aureus [8]) [µg/mL] | Activity (HCT-116 [9]) | MIC (Staphylococcus aureus [10]) [µg/mL] | MIC (Staphylococcus aureus [11]) [µg/mL] | MIC [12] [µg/mL] | MIC (Enterococcus faecium) [µg/mL] | MIC (Streptococcus pneumoniae [13]) [µg/mL] | other results
Cl.Cl.NCC(NO)c1c[nH]c2ccccc12 (configuration not stated) | 32 | > 128 | > 128 | Non-toxic | 32 | > 128 | Non-toxic | > 128 | > 128 | Non-toxic | > 128 | Non-toxic | 32 | 32 | Non-toxic | 32 | 64 | 32 | > 128 | > 128 | MIC (Acinetobacter baumannii): > 128 µg/mL; MIC (Enterococcus faecalis): > 128 µg/mL; MIC (Streptococcus pneumoniae [14]): > 128 µg/mL; MIC (Staphylococcus aureus [15]): 64 µg/mL; MIC (Klebsiella pneumoniae): > 128 µg/mL; Activity (MRC5 [16]): Non-toxic; MIC (Streptococcus mitis): > 128 µg/mL; MIC (Staphylococcus aureus [17]): 32 µg/mL; MIC (Escherichia coli): > 128 µg/mL; MIC (Staphylococcus aureus [18]): 32 µg/mL; MIC (Staphylococcus aureus [19]): 32 µg/mL; MIC [20]: 32 µg/mL
Cl.Cl.Cl.NCC(NO)c1c[nH]c2cc(Cl)ccc12 (configuration not stated) | 16 | 64 | 64 | Non-toxic | 16 | 64 | Non-toxic | 64 | 64 | Non-toxic | 128 | Non-toxic | 16 | 16 | Non-toxic | 16 | 16 | 16 | 128 | 64 | MIC (Acinetobacter baumannii): 64 µg/mL; MIC (Enterococcus faecalis): 128 µg/mL; MIC (Streptococcus pneumoniae [14]): 64 µg/mL; MIC (Staphylococcus aureus [15]): 16 µg/mL; MIC (Klebsiella pneumoniae): 64 µg/mL; Activity (MRC5 [16]): Non-toxic; MIC (Streptococcus mitis): 64 µg/mL; MIC (Staphylococcus aureus [17]): 16 µg/mL; MIC (Escherichia coli): 32 µg/mL; MIC (Staphylococcus aureus [18]): 16 µg/mL; MIC (Staphylococcus aureus [19]): 16 µg/mL; MIC [20]: 16 µg/mL
Cl.Cl.NCC(NO)c1c[nH]c2cc(F)ccc12 (configuration not stated) | 16 | 64 | 64 | Non-toxic | 16 | 64 | Non-toxic | 64 | 64 | Non-toxic | > 128 | Non-toxic | 16 | 16 | Non-toxic | 16 | 16 | 16 | 128 | 64 | MIC (Acinetobacter baumannii): 64 µg/mL; MIC (Enterococcus faecalis): 128 µg/mL; MIC (Streptococcus pneumoniae [14]): 64 µg/mL; MIC (Staphylococcus aureus [15]): 16 µg/mL; MIC (Klebsiella pneumoniae): 64 µg/mL; Activity (MRC5 [16]): Non-toxic; MIC (Streptococcus mitis): 64 µg/mL; MIC (Staphylococcus aureus [17]): 16 µg/mL; MIC (Escherichia coli): 64 µg/mL; MIC (Staphylococcus aureus [18]): 16 µg/mL; MIC (Staphylococcus aureus [19]): 16 µg/mL; MIC [20]: 16 µg/mL
Cl.Cl.Cl.NCC(NO)c1c[nH]c2ccc(Cl)cc12 (configuration not stated) | 16 | 128 | 128 | Non-toxic | 16 | 128 | Non-toxic | 128 | 128 | Non-toxic | 128 | Non-toxic | 16 | 16 | Non-toxic | 16 | 16 | 16 | > 128 | 64 | MIC (Acinetobacter baumannii): 128 µg/mL; MIC (Enterococcus faecalis): > 128 µg/mL; MIC (Streptococcus pneumoniae [14]): 64 µg/mL; MIC (Staphylococcus aureus [15]): 16 µg/mL; MIC (Klebsiella pneumoniae): 128 µg/mL; Activity (MRC5 [16]): Non-toxic; MIC (Streptococcus mitis): 128 µg/mL; MIC (Staphylococcus aureus [17]): 16 µg/mL; MIC (Escherichia coli): 64 µg/mL; MIC (Staphylococcus aureus [18]): 16 µg/mL; MIC (Staphylococcus aureus [19]): 16 µg/mL; MIC [20]: 16 µg/mL
Cl.Cl.NCC(NO)c1c[nH]c2ccc(F)cc12 (configuration not stated) | 8 | 32 | 32 | Non-toxic | 8 | 32 | Non-toxic | 32 | 32 | Non-toxic | > 128 | Non-toxic | 8 | 8 | Non-toxic | 8 | 16 | 8 | 64 | 64 | MIC (Acinetobacter baumannii): 32 µg/mL; MIC (Enterococcus faecalis): 64 µg/mL; MIC (Streptococcus pneumoniae [14]): 64 µg/mL; MIC (Staphylococcus aureus [15]): 16 µg/mL; MIC (Klebsiella pneumoniae): 32 µg/mL; Activity (MRC5 [16]): Non-toxic; MIC (Streptococcus mitis): 32 µg/mL; MIC (Staphylococcus aureus [17]): 8 µg/mL; MIC (Escherichia coli): 32 µg/mL; MIC (Staphylococcus aureus [18]): 8 µg/mL; MIC (Staphylococcus aureus [19]): 8 µg/mL; MIC [20]: 8 µg/mL
Cl.Cl.NCC(NO)c1c[nH]c2ccc(I)cc12 (configuration not stated) | 16 | 128 | 64 | Non-toxic | 16 | 64 | Non-toxic | 64 | 128 | Non-toxic | 64 | Non-toxic | 16 | 16 | Non-toxic | 16 | 32 | 16 | 128 | 64 | MIC (Acinetobacter baumannii): 64 µg/mL; MIC (Enterococcus faecalis): 128 µg/mL; MIC (Streptococcus pneumoniae [14]): 64 µg/mL; MIC (Staphylococcus aureus [15]): 32 µg/mL; MIC (Klebsiella pneumoniae): 64 µg/mL; Activity (MRC5 [16]): Non-toxic; MIC (Streptococcus mitis): 128 µg/mL; MIC (Staphylococcus aureus [17]): 16 µg/mL; MIC (Escherichia coli): 32 µg/mL; MIC (Staphylococcus aureus [18]): 16 µg/mL; MIC (Staphylococcus aureus [19]): 16 µg/mL; MIC [20]: 16 µg/mL
